Compound activity as filed in PubChem BioAssay.
RAD52 anneal inh: inhibitors of human RAD52 DNA annealing; recombinant RAD52 DNA annealing, FRET fluorescence; inhibition, % at 18.7 µM; 360,000 tested, 0.46% active;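 active = every replicate showing at least 50% inhibition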
Target sequence (P43351 whole entry, looked up): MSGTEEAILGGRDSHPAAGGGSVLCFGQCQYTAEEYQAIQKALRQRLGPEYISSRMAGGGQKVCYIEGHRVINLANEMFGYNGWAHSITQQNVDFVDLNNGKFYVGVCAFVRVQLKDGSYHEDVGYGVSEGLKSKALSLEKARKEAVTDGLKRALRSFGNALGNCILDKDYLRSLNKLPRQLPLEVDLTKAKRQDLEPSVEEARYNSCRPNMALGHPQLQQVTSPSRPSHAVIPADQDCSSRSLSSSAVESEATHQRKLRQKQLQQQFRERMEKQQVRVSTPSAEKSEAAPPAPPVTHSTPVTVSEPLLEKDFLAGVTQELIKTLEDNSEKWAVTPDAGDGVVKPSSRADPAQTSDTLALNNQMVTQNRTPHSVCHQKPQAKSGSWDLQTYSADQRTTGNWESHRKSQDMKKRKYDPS
E-selectin induc: E-selectin induction on HUVECs; HUVEC E-selectin immunofluorescence imaging; normalized: neutral wells 0, TNF-alpha wells 100; 260,000 tested, 0.37% active; P16581; activation, % at 7.58 µM; AID 686992;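 active = mean E-selectin-positive cell signal at least 10% of the positive control, reached in at least 60% of replicates, without over 20% cell loss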
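Assay system: HUVEC primary endothelial cells. Input: 3,000 HUVEC seeded per well. Doses: one compound dose added by pin transfer. Read-out basis: % PE-positive cells. Benchmarks: TNF-alpha high, DMSO low. Detection: immunofluorescence imaging. Buffer or medium: EGM-2, gelatin.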
XiGFP reactiv: X-chromosome reactivation activator. XiGFP mouse fibroblasts, % GFP-positive cells imaging, 3 d; cells co-treated with 5-aza-dC sensitizer; scaled so ellipticine positive control = 100%. activation, % at 7.58 µM. 360,000 tested, 0.055% active;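 active = mean normalized replicate activation at least 10% and every replicate at or above 10%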;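 also: 0% = median of on-plate neutral control wells and 100% = ellipticine 6 µM median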
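assay system = SV40-immortalized XiGFP fibroblast cells, line 68-5-11 | buffer or medium = DMEM plus 5-aza-dC sensitizer | doses = single-point pinned compound dosing | times = 3-day compound exposure, then 15 min fixation at room temperature | benchmarks = positive control ellipticine, 6 µM final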
RAD54 inh: RAD54 (human) branch migration inhibition; Q92698; RAD54 Holliday junction branch migration, FAM/BHQ fluorescence; inhibition, % at 10.4 µM; 360,000 tested, 0.14% active; AID 602329;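 active = mean normalized replicate activity at least 40 and at least half of replicates scoring 40 or more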;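 also: 0% = median of neutral control wells and 100% = median of positive control wells; inhibitors cause a drop in the FAM fluorescence signal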
PglD inh: PglD (C. jejuni) enzyme inhibition | purified PglD enzyme, DTNB colorimetric CoA detection | inhibition, % at 12.5 µM | 360,000 tested, 0.098% active | AID 602405; in the data active = inhibition above about 16%, passing the limit was not always enough
Ecoli rRNA inh: inhibits bacterial ribosomal RNA function over humanized ribosomes. GFP signal change (wild-type ribosome), % (concentration not given with the values). E. coli WT GFP vs humanized-ribosome RFP mutants, fluorescence, 24 h; active compounds read low; DMSO median 0, no signal -100. 350,000 tested, 1.6% active;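 active = significant combined selectivity score with lowered wild-type GFP, culture density cut under 30%, mutant RFP and density less affected; inactive = any of these conditions unmet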
Starred values were filed as active, the others as inactive; · = no result shown; ! = not confirmed by another sample. Compounds with a hit are over-represented: about 2% of the library has one in this group of screens.

SMILES	RAD52 anneal inh	E-selectin induc	XiGFP reactiv	RAD54 inh	PglD inh	Ecoli rRNA inh
COc1ccc(NC(=O)N2CCCCN3[C@H](CO)[C@H](c4ccc(C5=CCCC5)cc4)[C@@H]3C2)cc1	4	·	·	-1	10	·
C[C@H](CO)N1C[C@H](C)[C@H](CN(C)Cc2ccc(-c3ccccc3)cc2)Oc2ccc(NC(=O)CCCN(C)C)cc2CC1=O	53*	·	-1	2	0	-60
O=C(Nc1ccc(OCc2ccccc2)cc1)Nc1ccccc1C(=O)NCCCN1CCOCC1	-12	1	0	·	·	-22*
COc1ccc(CCN2C(=O)CC(Cc3cccc(C)c3)C2=O)cc1OC (stereo unspecified)	-5	·	0	·	·	-19
NNc1nc(-c2ccccc2)cc(-c2ccc(Br)cc2)n1	-13	0	0	3	3	-25*
O=C(O)c1cccc(CN2C(=O)S/C(=C/c3ccccc3[N+](=O)[O-])C2=O)c1	-27	·	0	·	·	-22*
CC(C)NC(=O)Nc1ccc2c(c1)C(=O)N(C)[C@@H]1CC[C@@H](CC(=O)NCc3ccc(F)cc3)O[C@@H]1CO2	2	0	0	-4	0	2
CN(C)CC(=O)N1[C@H](C#N)[C@@H](c2ccc(C#Cc3cccnc3)cc2)[C@H]1CO	-29	2	1	14	2	11
COc1ccc(C(=O)NCc2oc(-c3ccccc3)cc2C(=O)O)cc1	-15	·	·	6	-3	-24*
Cc1noc(C)c1NC(=O)N(C)C[C@H]1Oc2ccc(N(C)C)cc2CC(=O)N([C@@H](C)CO)C[C@H]1C	-4	0	0	5	8	5
CCc1cc2c(nc1CC)CCCN2Cc1ccccc1C(F)(F)F	-10	1	0	·	·	5
C[C@H]1CN([C@@H](C)CO)C(=O)Cc2cc(NC(=O)c3ccncc3)ccc2O[C@H]1CN(C)C(=O)Nc1ccc(C(F)(F)F)cc1	-3	33*	4	-7	4	2
O=C(Nc1ccccc1)N1C[C@@H]2N[C@H](C1)[C@@H]2c1ccc(/C=C/c2ccccc2)cc1	72*	0	0	·	·	-25*
O=C(c1cc(COc2c(F)cccc2F)on1)N1C[C@H]2CC[C@H]1C2	-9	0	0	9	2	-20*
Nc1nc2c(s1)CCCCCCCCCC2	-4	0	0	4	9	-50*
Cc1noc(C)c1S(=O)(=O)Nc1ccc2c(c1)CC(=O)N([C@H](C)CO)C[C@H](C)[C@@H](CN(C)C(=O)Nc1cccc3ccccc13)O2	-5	305*	-1	·	·	0
CC(C)CC#Cc1ccc([C@@H]2[C@H](CO)N3CCCCN(C(=O)c4ccc5c(c4)OCO5)C[C@@H]23)cc1	58*	0	0	-6	2	-56
CN(C)CCCNC(=O)C[C@@H]1C=C[C@@H](NC(=O)c2ccccc2F)[C@H](CO)O1	-12	0	0	3	4	2
COc1cccc(-c2ccc(C3[C@H]4CNC[C@@H]3N4C(=O)Nc3ccccc3Cl)cc2)c1 (stereo partly specified)	51*!	0	0	·	·	-2
Clc1cncc(Cl)c1N/N=C/c1ccncc1	-8	·	0	9	-4	-5
N#CC(C(=S)Nc1ccccc1)c1nc2ccccc2[nH]1 (stereo unspecified)	-23	18	0	10	6	-38*
CN(C)c1ccc(NC(=S)NC23CC4CC(CC(C4)C2)C3)cc1	-14	73*	0	6	-2	-7
Cc1noc(C)c1S(=O)(=O)Nc1ccc2c(c1)C(=O)N([C@H](C)CO)C[C@H](C)[C@H](CN(C)S(=O)(=O)c1ccc(F)cc1)OCCCC[C@@H](C)O2	81*	0	0	-5	0	1
Cc1ccc(S(=O)(=O)N(C)C[C@H]2Oc3ccc(NC(=O)C4CCCCC4)cc3C(=O)N([C@H](C)CO)C[C@@H]2C)cc1	-16	0	0	-2	3	-6
COCCCNC(=S)Nc1ccc2nc(N3CCOCC3)cc(C)c2c1	-7	0	0	6	7	-18
SMILES	RAD52 anneal inh	E-selectin induc	XiGFP reactiv	RAD54 inh	PglD inh	Ecoli rRNA inh
O=C(C[n+]1ccc(C(=O)N/N=C/c2ccc(OCc3ccccc3)cc2)cc1)c1ccccc1	3	·	·	8	-1	7
C[C@@H]1CN([C@@H](C)CO)C(=O)c2cccc(NC(=O)Nc3ccc(C(F)(F)F)cc3)c2O[C@@H]1CN(C)C(=O)Nc1ccc2c(c1)OCO2	·	0	-1	3	4	2
C[C@@H]1CN([C@H](C)CO)C(=O)Cc2cc(NC(=O)c3ccncc3)ccc2O[C@@H]1CN(C)S(C)(=O)=O	-8	15	0	-2	0	5
O=C(C[C@H]1CC[C@@H]2[C@H](COC[C@H](O)CN2C(=O)Nc2ccc(Cl)cc2)O1)NCC1CC1	-5	0	0	5	2	-24*
CC(C)CCNC(=O)[C@H](Cc1ccccc1)N1Cc2ccccc2C1=O	-2	76*	0	-7	-4	2
CCN(CC)S(=O)(=O)c1ccc(NS(=O)(=O)c2ccc(F)cc2)cc1	·	·	·	4	-4	·
Cc1noc(C)c1NC(=O)Nc1ccc2c(c1)C(=O)N([C@H](C)CO)C[C@H](C)[C@@H](CN(C)CC1CC1)OCCCC[C@@H](C)O2	-8	0	4	0	2	3
COc1cccc(NC(=O)N[C@@H]2CC[C@H](CC(=O)N3CCOCC3)O[C@H]2CO)c1	-13	0	1	0	16	2
C/C(=N/OCO/N=C(\C)c1ccccc1)c1ccccc1	-2	0	0	-11	3	10
O=C(Nc1ccc(Cl)cc1)Nc1ccc(-c2cnco2)cc1	-15	0	0	7	-5	-22*
C[C@H]1CN([C@@H](C)CO)S(=O)(=O)c2ccc(-c3ccc(F)cc3)cc2O[C@@H]1CN(C)S(C)(=O)=O	2	1	0	-10	-4	-8
COc1ccc(NC(=O)Nc2cccc3c2O[C@H](CN(C)S(=O)(=O)c2ccc(OC)cc2)[C@H](C)CN([C@H](C)CO)C3=O)cc1	15	-1	0	-7	-2	-7
Cc1ccc(CNC(=O)COC(=O)Cn2nc(C)c([N+](=O)[O-])c2C)cc1	-5	·	0	-18	-3	9
CC(=O)c1sc(-c2ccc(Cl)cc2)cc1N	-3	3	0	·	·	-30*
O=C(CNc1ccccc1)N/N=C/c1ccc2c(c1)OCO2	-8	31*	0	·	·	3
CC(=O)c1ccc(NC(=O)CC23CC4CC(C2)CC(n2nnc(C)n2)(C4)C3)cc1	-5	·	1	·	·	-18
COC(=O)C1=C(C)N(Cc2ccc(Br)cc2)C(=S)NC1c1cccc(OC)c1 (stereo unspecified)	-10	0	1	·	·	0
